Test results as given in ChEMBL document CHEMBL1821590, “Novel dihydropyrimidines and its pyrazole derivatives: synthesis and pharmacological screening” (Eur J Med Chem, 2011).
Values after ≈ are worked out from the molar mass of the structure shown.

How the values were obtained:
Format in all cases: functional
[1] = Antioxidant activity assessed as nitric oxide radical scavenging activity after 150 mins
Procedure, shortened: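 10 mM sodium nitroprusside (4 mL), PBS pH 7.4 (1 mL) and sample or ascorbic acid in DMSO (1 mL, 12.5–100 µg/mL), incubated 150 min at 25 °C. Nitrite detected with sulphanilic acid (5 min) then naphthylethylenediamine (30 min, diffused light). Read at […]. Triplicate. % inhibition = [1 − (Vt/Vc)] × 100. IC50 derived from it.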

[2] = Antioxidant activity assessed as hydrogen peroxide scavenging activity after 10 mins
Procedure, shortened: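 H2O2 (20 mM) in PBS pH 7.4. 1 mL of sample or ascorbic acid in methanol (12.5–100 µg/mL) added to 2 mL H2O2 solution. A230 read after 10 min. % inhibition = [1 − (Vt/Vc)] × 100. Triplicate, averaged. IC50 derived from % inhibition across concentrations.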

[3] = Antioxidant activity assessed as inhibition of lipid peroxidation using egg lecithin liposomes incubated for 1 hr
Procedure, shortened: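 Egg lecithin (3 mg/mL, phosphate buffer pH 7.4) sonicated 10 min to form liposomes. Sample or ascorbic acid (12.5–100 µg/mL) added. Peroxidation induced with FeCl3 and L-ascorbic acid, 1 h at 37 °C. Stopped with HCl/TCA/TBA/BHA, boiled 15 min, centrifuged, supernatant read at 532 nm. Triplicate. % inhibition vs control. IC50 derived.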

[4] = Antioxidant activity assessed as potassium ferricyanide ion reducing power after 20 mins
Procedure, shortened: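 Oyaizu method. Samples or ascorbic acid in DMF (12.5–100 µg/mL) mixed with 0.2 M phosphate buffer pH 6.6 and 1% potassium ferricyanide, 20 min at 50 °C. 10% TCA added, centrifuged. Supernatant mixed with water and 0.1% FeCl3, read at 700 nm. % = [(Vt/Vc) − 1] × 100. IC50 derived.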

[5] = Antiinflammatory activity assessed as inhibition of albumin denaturation at 100 ug/ml by UV-visible spectrophotometry
Procedure, shortened: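 Compounds dissolved in minimal DMF, diluted in PBS pH 7.4 (final DMF <2.5%). 1 mL test solution (100 µg/mL) plus 1 mL 1% albumin in PBS, 15 min at 27 ± 1 °C, then heated 10 min at 60 ± 1 °C. After cooling, turbidity read at 660 nm. % inhibition = [(Vt/Vc) − 1] × 100 against a no-drug control. Triplicate, averaged. Diclofenac standard.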

Metaphire posthuma [6] = assay: Anthelmintic activity against Pheretima posthuma assessed as time taken for complete parasite paralysis at 0.1% w/v
Procedure, shortened: (§1)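 Earthworms (Pheretima posthuma) exposed to test solutions at 0.1, 0.2 and 0.5% w/v; time in minutes to complete paralysis (worms motionless) recorded. Albendazole as standard. Mean of three determinations ± S.D.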

Metaphire posthuma [7] = assay: Anthelmintic activity against Pheretima posthuma assessed as time taken for complete parasite paralysis at 0.2% w/v; procedure, shortened: as §1
Metaphire posthuma [8] = assay: Anthelmintic activity against Pheretima posthuma assessed as time taken for complete parasite paralysis at 0.5% w/v; procedure, shortened: as §1
Metaphire posthuma [9] = assay: Anthelmintic activity against Pheretima posthuma assessed as time taken for parasite death at 0.1% w/v
Procedure, shortened: (§2)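 Earthworms (Pheretima posthuma, spelled Perituma posthuma in text) exposed to test compounds at 0.1, 0.2 and 0.5% w/v. Albendazole served as standard, with an untreated control. Paralysis was recorded as the time until worms became motionless, then time to death was recorded, in minutes. Each value is the mean of three determinations with S.D.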

Metaphire posthuma [10] = assay: Anthelmintic activity against Pheretima posthuma assessed as time taken for parasite death at 0.2% w/v; procedure, shortened: as §2
Metaphire posthuma [11] = assay: Anthelmintic activity against Pheretima posthuma assessed as time taken for parasite death at 0.5% w/v; procedure, shortened: as §2
Escherichia coli [12] = assay: Antimicrobial activity against Escherichia coli at 25 ug/ml by agar plate diffusion technique; conditions: read-out: IZ
Procedure, shortened: (§3)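 Agar plate diffusion against E. coli, P. aeruginosa, S. aureus and B. subtilis, with compounds at 25, 50 and 100 µg/mL. Streptomycin as standard.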

Escherichia coli [13] = assay: Antimicrobial activity against Escherichia coli at 50 ug/ml by agar plate diffusion technique; conditions: read-out: IZ; procedure, shortened: as §3
Escherichia coli [14] = assay: Antimicrobial activity against Escherichia coli at 100 ug/ml by agar plate diffusion technique; conditions: read-out: IZ; procedure, shortened: as §3
Pseudomonas aeruginosa [15] = assay: Antimicrobial activity against Pseudomonas aeruginosa at 25 ug/ml by agar plate diffusion technique; conditions: read-out: IZ; procedure, shortened: as §3
Pseudomonas aeruginosa [16] = assay: Antimicrobial activity against Pseudomonas aeruginosa at 50 ug/ml by agar plate diffusion technique; conditions: read-out: IZ; procedure, shortened: as §3
Pseudomonas aeruginosa [17] = assay: Antimicrobial activity against Pseudomonas aeruginosa at 100 ug/ml by agar plate diffusion technique; conditions: read-out: IZ; procedure, shortened: as §3
Bacillus subtilis [18] = assay: Antimicrobial activity against Bacillus subtilis at 25 ug/ml by agar plate diffusion technique; conditions: read-out: IZ; procedure, shortened: as §3
Bacillus subtilis [19] = assay: Antimicrobial activity against Bacillus subtilis at 50 ug/ml by agar plate diffusion technique; conditions: read-out: IZ; procedure, shortened: as §3
Bacillus subtilis [20] = assay: Antimicrobial activity against Bacillus subtilis at 100 ug/ml by agar plate diffusion technique; conditions: read-out: IZ; procedure, shortened: as §3
Staphylococcus aureus [21] = assay: Antimicrobial activity against Staphylococcus aureus at 25 ug/ml by agar plate diffusion technique; conditions: read-out: IZ; procedure, shortened: as §3
Staphylococcus aureus [22] = assay: Antimicrobial activity against Staphylococcus aureus at 50 ug/ml by agar plate diffusion technique; conditions: read-out: IZ; procedure, shortened: as §3
Staphylococcus aureus [23] = assay: Antimicrobial activity against Staphylococcus aureus at 100 ug/ml by agar plate diffusion technique; conditions: read-out: IZ; procedure, shortened: as §3
Candida albicans [24] = assay: Antimicrobial activity against Candida albicans at 25 ug/ml by paper disc method; conditions: read-out: IZ
Procedure, shortened: (§4)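 Paper disc method against A. niger and C. albicans, with compounds at 25, 50 and 100 µg/mL. Amphotericin-B as standard.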

Candida albicans [25] = assay: Antimicrobial activity against Candida albicans at 50 ug/ml by paper disc method; conditions: read-out: IZ; procedure, shortened: as §4
Candida albicans [26] = assay: Antimicrobial activity against Candida albicans at 100 ug/ml by paper disc method; conditions: read-out: IZ; procedure, shortened: as §4
Aspergillus niger [27] = assay: Antimicrobial activity against Aspergillus niger at 25 ug/ml by paper disc method; conditions: read-out: IZ; procedure, shortened: as §4
Aspergillus niger [28] = assay: Antimicrobial activity against Aspergillus niger at 50 ug/ml by paper disc method; conditions: read-out: IZ; procedure, shortened: as §4
Aspergillus niger [29] = assay: Antimicrobial activity against Aspergillus niger at 100 ug/ml by paper disc method; conditions: read-out: IZ; procedure, shortened: as §4

`Cn1c(NN)nc(-c2ccc(Cl)cc2)c(C#N)c1=O` showed an IC50 [1] of 59 µg/mL (≈ 214 µM), an IC50 [2] of 41 µg/mL (≈ 149 µM) and an IC50 [3] of 46 µg/mL (≈ 167 µM). It also gave an IC50 [4] of 44 µg/mL (≈ 160 µM), an inhibition [5] of 61.2% and a Time (Metaphire posthuma [6]) of 42.1 min. For the same molecule, the Time (Metaphire posthuma [7]) was 40.13 min, the Time (Metaphire posthuma [8]) was 37.67 min and the Time (Metaphire posthuma [9]) was 58.3 min. For the same molecule, the Time (Metaphire posthuma [10]) was 46.45 min, the Time (Metaphire posthuma [11]) was 42.54 min and the zone of inhibition at 25 µg/mL (Escherichia coli [12]) was 8.18 mm. For the same molecule, the zone of inhibition at 50 µg/mL (Escherichia coli [13]) was 10.9 mm, the zone of inhibition at 100 µg/mL (Escherichia coli [14]) was 12.4 mm and the zone of inhibition at 25 µg/mL (Pseudomonas aeruginosa [15]) was 7.64 mm. It also gave a zone of inhibition at 50 µg/mL (Pseudomonas aeruginosa [16]) of 10.2 mm, a zone of inhibition at 100 µg/mL (Pseudomonas aeruginosa [17]) of 14.9 mm and a zone of inhibition at 25 µg/mL (Bacillus subtilis [18]) of 10.2 mm. For the same molecule, the zone of inhibition at 50 µg/mL (Bacillus subtilis [19]) was 16 mm, the zone of inhibition at 100 µg/mL (Bacillus subtilis [20]) was 24.1 mm and the zone of inhibition at 25 µg/mL (Staphylococcus aureus [21]) was 11.2 mm. It also gave a zone of inhibition at 50 µg/mL (Staphylococcus aureus [22]) of 15.5 mm, a zone of inhibition at 100 µg/mL (Staphylococcus aureus [23]) of 20.6 mm and a zone of inhibition at 25 µg/mL (Candida albicans [24]) of 12.8 mm. The zone of inhibition at 50 µg/mL (Candida albicans [25]) was 15.7 mm, the zone of inhibition at 100 µg/mL (Candida albicans [26]) was 17.3 mm and the zone of inhibition at 25 µg/mL (Aspergillus niger [27]) was 14.6 mm. It also gave a zone of inhibition at 50 µg/mL (Aspergillus niger [28]) of 16.8 mm and a zone of inhibition at 100 µg/mL (Aspergillus niger [29]) of 21.4 mm.

`CCOC(=O)c1cnn(-c2nc(-c3cccc(O)c3O)c(C#N)c(=O)n2C)c1N` showed an IC50 [1] of 58 µg/mL (≈ 146 µM), an IC50 [2] of 53 µg/mL (≈ 134 µM) and an IC50 [3] of 49 µg/mL (≈ 124 µM). The IC50 [4] was 41 µg/mL (≈ 103 µM), the inhibition [5] was 57.6% and the Time (Metaphire posthuma [6]) was 60.22 min. It also gave a Time (Metaphire posthuma [7]) of 65.54 min, a Time (Metaphire posthuma [8]) of 53.34 min and a Time (Metaphire posthuma [9]) of 70.56 min. For the same molecule, the Time (Metaphire posthuma [10]) was 75.78 min, the Time (Metaphire posthuma [11]) was 60.74 min and the zone of inhibition at 25 µg/mL (Escherichia coli [12]) was 13.1 mm. The zone of inhibition at 50 µg/mL (Escherichia coli [13]) was 16 mm, the zone of inhibition at 100 µg/mL (Escherichia coli [14]) was 22.9 mm and the zone of inhibition at 25 µg/mL (Pseudomonas aeruginosa [15]) was 10.3 mm. For the same molecule, the zone of inhibition at 50 µg/mL (Pseudomonas aeruginosa [16]) was 12.8 mm, the zone of inhibition at 100 µg/mL (Pseudomonas aeruginosa [17]) was 20.3 mm and the zone of inhibition at 25 µg/mL (Bacillus subtilis [18]) was 14.4 mm. The zone of inhibition at 50 µg/mL (Bacillus subtilis [19]) was 15.1 mm, the zone of inhibition at 100 µg/mL (Bacillus subtilis [20]) was 21.8 mm and the zone of inhibition at 25 µg/mL (Staphylococcus aureus [21]) was 12.7 mm. The zone of inhibition at 50 µg/mL (Staphylococcus aureus [22]) was 16.1 mm, the zone of inhibition at 100 µg/mL (Staphylococcus aureus [23]) was 20.3 mm and the zone of inhibition at 25 µg/mL (Candida albicans [24]) was 10.4 mm. It also gave a zone of inhibition at 50 µg/mL (Candida albicans [25]) of 13.3 mm, a zone of inhibition at 100 µg/mL (Candida albicans [26]) of 17.7 mm and a zone of inhibition at 25 µg/mL (Aspergillus niger [27]) of 9.48 mm. For the same molecule, the zone of inhibition at 50 µg/mL (Aspergillus niger [28]) was 11.7 mm and the zone of inhibition at 100 µg/mL (Aspergillus niger [29]) was 17.2 mm.

`CCOC(=O)c1cnn(-c2nc(-c3cccs3)c(C#N)c(=O)n2C)c1N` gave an IC50 [1] of 98 µg/mL (≈ 265 µM), an IC50 [2] of 109 µg/mL (≈ 294 µM) and an IC50 [3] of 97 µg/mL (≈ 262 µM). The IC50 [4] was 79 µg/mL (≈ 213 µM), the inhibition [5] was 44.6% and the Time (Metaphire posthuma [6]) was 42.48 min. For the same molecule, the Time (Metaphire posthuma [7]) was 40.12 min, the Time (Metaphire posthuma [8]) was 43.59 min and the Time (Metaphire posthuma [9]) was 47.38 min. For the same molecule, the Time (Metaphire posthuma [10]) was 49.67 min, the Time (Metaphire posthuma [11]) was 47.44 min and the zone of inhibition at 25 µg/mL (Escherichia coli [12]) was 12.5 mm. For the same molecule, the zone of inhibition at 50 µg/mL (Escherichia coli [13]) was 13.1 mm, the zone of inhibition at 100 µg/mL (Escherichia coli [14]) was 16.1 mm and the zone of inhibition at 25 µg/mL (Pseudomonas aeruginosa [15]) was 9.67 mm. It also gave a zone of inhibition at 50 µg/mL (Pseudomonas aeruginosa [16]) of 12.7 mm, a zone of inhibition at 100 µg/mL (Pseudomonas aeruginosa [17]) of 18.8 mm and a zone of inhibition at 25 µg/mL (Bacillus subtilis [18]) of 12.9 mm. For the same molecule, the zone of inhibition at 50 µg/mL (Bacillus subtilis [19]) was 15.1 mm, the zone of inhibition at 100 µg/mL (Bacillus subtilis [20]) was 18.7 mm and the zone of inhibition at 25 µg/mL (Staphylococcus aureus [21]) was 11.8 mm. It also gave a zone of inhibition at 50 µg/mL (Staphylococcus aureus [22]) of 12.2 mm, a zone of inhibition at 100 µg/mL (Staphylococcus aureus [23]) of 16.5 mm and a zone of inhibition at 25 µg/mL (Candida albicans [24]) of 9.1 mm. It also gave a zone of inhibition at 50 µg/mL (Candida albicans [25]) of 13.8 mm, a zone of inhibition at 100 µg/mL (Candida albicans [26]) of 21.5 mm and a zone of inhibition at 25 µg/mL (Aspergillus niger [27]) of 12.1 mm. For the same molecule, the zone of inhibition at 50 µg/mL (Aspergillus niger [28]) was 15.8 mm and the zone of inhibition at 100 µg/mL (Aspergillus niger [29]) was 22.1 mm.
